Rows were chosen to be rich in hits. Some 1.5% of all compounds tested hit in one or more screens of this group.
NR1D1 modulator – Rev-erb alpha (human) modulation. P20393. AID 1259318. activity, % at 10 µM. hit rate 0.79% among 370,000. Rev-erbα–FITC-DNA binding, fluorescence polarization, 90 min;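 active means activity above about 14%, limit read from the data; passing the limit was not always enough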
NR2E3 ag-1 – human photoreceptor-specific nuclear receptor agonism; Q9Y5X4; inhibition of corepressor binding, % at 3.98 µM; AID 602229; CHO-S Gal4-NCOR/VP16-NR2E3 two-hybrid, luciferase; hit rate 0.35% among 360,000;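 active means inhibition above the mean of all tested compounds plus 3 SD, cut at about 70% in these data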;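 further: higher means lower luciferase signal from less NR2E3 corepressor binding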
Target sequence (Q9Y5X4 whole entry, looked up, the tested form may be a part): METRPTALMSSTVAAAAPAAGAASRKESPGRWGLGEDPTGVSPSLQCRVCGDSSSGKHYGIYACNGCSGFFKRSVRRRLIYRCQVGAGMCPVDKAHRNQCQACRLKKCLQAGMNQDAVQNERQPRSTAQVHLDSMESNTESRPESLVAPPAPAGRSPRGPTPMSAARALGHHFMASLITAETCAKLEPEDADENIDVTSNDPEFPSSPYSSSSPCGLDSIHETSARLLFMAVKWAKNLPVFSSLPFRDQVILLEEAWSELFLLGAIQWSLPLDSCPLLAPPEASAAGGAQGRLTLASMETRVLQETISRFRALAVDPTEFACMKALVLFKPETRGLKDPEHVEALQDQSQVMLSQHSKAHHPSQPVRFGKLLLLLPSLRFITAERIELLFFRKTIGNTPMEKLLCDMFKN
NR2E3 ag-2 – NR2E3 (human) agonism; GST-NR2E3/biotin-RetCOR TR-FRET, 1536-well; inhibition of corepressor binding, % at 4.78 µM; hit rate 0.12% among 320,000; AID 2300;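 active means percent inhibition above the cutoff of mean plus 3 SD of all tested compounds, set per screening campaign, cut at about 20% in these data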
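Material: NR2E3–RetCOR corepressor complex | Quantity: 1.35 nM GST-tagged NR2E3 final | Schedule: 5 h at 4 °C | Replication: Singlicate compound wells | Reagent: RetCOR corepressor, biotinylated, 7 nM | Controls: Biotin wells as high control, 0.6% DMSO wells as low control | Signal: TR-FRET, Eu(K)-anti-GST donor, streptavidin-D2 acceptor, ex 340, em 617/671 nm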
PG9 binder – PG9 antibody binding by small molecule. hit rate 0.43% among 360,000. inhibition, % at 6.7 µM. TR-FRET gp120-PG9 antibody binding; in the data active means inhibition above about 8.5%
NR1D1 mod conf – Rev-erb alpha (human) modulation, hit confirmation | hit rate 61% among 3,000 | Rev-erb alpha FITC-DNA binding, fluorescence polarization, 90 min | activation, % at 25 µM | shares compounds with NR1D1 modulator;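 active means activation at or above a set limit, or at least 3 SD above the negative control mean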
RORg DNA counter – affects RORgamma DNA binding in a Rev-erb alpha counter-screen. shares compounds with NR1D1 modulator. purified RORgamma protein-FITC-DNA binding, fluorescence polarization. IC50, µM. hit rate 8% among 910. AID 1259320;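 active means Compounds whose fitted half-maximal concentration for disrupting protein-DNA binding is below 10 micromolar; the record names Rev-erb in its text, so the target is in doubt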
Hits are given with their value; . = inactive; / = no result given.

SMILES | NR1D1 modulator | NR2E3 ag-1 | NR2E3 ag-2 | PG9 binder | NR1D1 mod conf | others
COc1nc(-c2ccc(C)cc2)ccc1-c1noc(-c2cccnc2)n1 | 22 | . | . | . | .
Cc1csc2nc(NC(=O)c3ccccc3)sc(=O)c12 | 24 | . | . | . | .
CSc1nc2ccc3nc(NC(=O)c4ccccc4)sc3c2s1 | 38 | . | . | . | .
CCCCCCN1C=CC(=C/C=C(\C#N)C(=O)OCC)C=C1 | 57.5 | . | . | . | 30.4
Cc1cccc(C)c1NC(=O)CCn1cnc2ccccc2c1=O | . | . | . | . | /
COCCNC(=O)c1nn2c(C(F)(F)F)cc(-c3ccccc3)nc2c1Br | . | . | / | . | /
O=C(Nc1nnc(-c2ccccc2Cl)s1)C1CCN(S(=O)(=O)c2ccc(Cl)cc2)CC1 | . | . | . | . | /
COc1ccc(OC)c(NC(=O)c2nnn(CCc3ccccc3)c2N)c1 | . | . | . | . | /
CCOc1ccc(C(=O)Nc2cc(C)c3c(=O)oc4ccccc4c3n2)cc1 | 55 | . | . | . | 18
CCCCCCCCCCCCCCCC(=O)OCC(O)[C@H]1OC(=O)C(O)=C1O (stereo not given in full) | . | / | / | / | /
CCCN1C=CC(=CC=C(C#N)C#N)C=C1 | 27.9 | . | . | . | .
O=C(Nc1cccc(C(F)(F)F)c1)O[C@@H]1CC[C@@]23CCCN2C(=O)CCC[C@H]3C1 | . | / | / | / | /
OC(c1ccccc1)c1nc(-c2ccc(F)c(Cl)c2)cs1 (stereo not given) | 16 | . | / | . | .
c1ccc2c(c1)oc1c(N3CCOCC3)ncnc12 | . | . | . | . | /
Nc1cc(=O)n(Cc2ccccc2)c(N)c1C(=O)NCc1ccccc1 | . | / | / | . | /
CCN(C1CCCCC1)S(=O)(=O)c1ccc(S(=O)(=O)NCCc2ccncc2)cc1 | . | . | . | . | /
CC(=O)c1cc(NC(=O)c2cccc(C(F)(F)F)c2)c(=O)oc1/C=C/N(C)C | 20.1 | . | . | . | .
Cc1ccc(-n2nccc2-c2nn(-c3cccc(C(F)(F)F)c3)c(=O)n(C)c2=O)cc1 | 33.1 | . | . | . | .
COC1CC(C)C(OC)c2cc(O)cc(c2O)NC(=O)C(C)=CC=CC(C)C(OC(N)=O)C(C)=CC(C)C1OC (stereo not given) | . | . | / | . | /
CC(C)C[C@@H]1COc2cc(Br)ccc2S(=O)(=O)N1Cc1cn(CCC2OCCO2)nn1 | . | / | / | / | /
O=C1c2ccc(-c3ccc(F)cc3OCc3ccccc3)cc2S(=O)(=O)c2cccc(C(=O)N3CCN(c4ncc(Br)cn4)CC3)c21 | 75 | . | / | . | 66
Brc1ccc2nc(-c3ccc(CN4CCC(c5nc6ccccc6[nH]5)CC4)cc3)c(-c3ccccc3)nc2c1 | 16 | / | / | . | 12
CCCCOCCCNC(=O)C[C@H]1C(=O)N(Cc2ccc(OC)cc2)C2=CCCCC[C@@]21C(=O)OC | . | / | / | / | /
Cc1cc(C(=O)CSc2nc3ccc(Cl)cc3[nH]2)c(C)n1C | . | . | . | . | /
O=C(Cc1cccs1)N/N=C\c1ccccc1 | . | / | / | / | /
SMILES | NR1D1 modulator | NR2E3 ag-1 | NR2E3 ag-2 | PG9 binder | NR1D1 mod conf | others
COC(=O)c1c(C)[nH]c(C(=O)/C=C/c2ccc(C)cc2)c1C | 26 | . | . | . | .
Cc1ccc2cc(CCNC(=O)C(=O)c3c(C)[nH]c4ccccc34)c(=O)[nH]c2c1 | . | . | . | . | /
S=c1[nH]nc(-c2n[nH]c3c2CCC3)n1N=Cc1cccs1 | . | / | / | / | /
O=c1oc2c3c4c(cc2c(C(F)(F)F)c1CCN1CCOCC1)CCCN4CCC3 | 52 | . | . | . | 63 | RORg DNA counter=.
CCc1cc2c(SCC(=O)c3ccccc3)ncnc2s1 | . | . | . | . | /
O=S(=O)(c1ccccc1)c1nnn2c1nc(NC1CCN(Cc3ccccc3)CC1)c1cc(Cl)ccc12 | 24.5 | . | . | . | .
Cc1nc(C)c(-c2ccc(SCC(=O)Nc3cccc(Cl)c3C)nn2)s1 | 16 | . | . | . | .
CN(C)C(=O)CSc1nc(-c2cccs2)c(-c2cccs2)[nH]1 | 22 | . | . | . | 24
NC(=O)NC(=O)COC(=O)c1sc2ccccc2c1Cl | . | . | . | . | /
CCN1CCN(Cc2ccc(NC(=O)c3cc(NC(=O)c4ccno4)cc(OC)c3)cc2C(F)(F)F)CC1 | . | . | . | . | /
CN(C)c1ccc(/C=c2\sc3n(c2=O)CCCN=3)cc1 | 27 | . | . | . | .
COC(=O)C1CN(Cc2ccc(OC)cc2)CCS(=O)(=O)N1Cc1ccc(C)cc1 (stereo not given) | . | / | / | / | /
N#C[C@@H]1N[C@H](CO)[C@@H]1c1ccccc1 | . | / | / | / | /

Screening data as filed in PubChem BioAssay.
